Assay results gathered from unrelated publications.
Lines come from different studies, so protocols differ.
Target: Calcium/calmodulin-dependent protein kinase type 1G (CAMK1G, Homo sapiens, UniProt Q96NX5)

CNC(=O)[C@@H]1CC[C@@H](n2c(-c3ccc4cnccc4c3)nc3ccc(C(=O)NCc4cccc(C(N)=O)c4)cc32)C1
remaining binding (binding, competition with immobilised ligand; 1 µM): 98%

C[C@@]1(Cc2ccc(C#N)cc2)C(=O)N(c2cc(Cl)cc(Cl)c2)c2ncc(C(=O)NC3(c4nc(C5CCC5)no4)CC3)n21
remaining binding (cell-free assay, competition with immobilised ligand; 1 µM): 100%

O=C(Nc1c[nH]nc1C(=O)NC1CCNCC1)c1cc(F)cc(F)c1
remaining binding (binding, competition with immobilised ligand; 1 µM): 83%

CCC(=N\O)/C(C)=C/c1ccc(F)cc1
remaining binding (cell-free assay, competition with immobilised ligand; 1 µM): 97%

c1cnn2ncc(-c3ccnc(N4CCC45COC5)n3)c2c1
remaining binding (binding; 1 µM): 100%

O=C(Nc1ccc(Oc2ccc(F)cc2)cc1)N1CCc2ncccc2[C@H]1c1ccc(F)cc1
remaining binding (cell-free assay, competition with immobilised ligand; 1 µM): 100%

CN(C)c1nccc(-c2cnn3ncccc23)n1
remaining binding (binding, competition with immobilised ligand; 1 µM): 92%

COc1ccc2cc(OCC3(C(=O)O)CN(C(=O)c4ccc(F)cc4)C3)ccc2c1
remaining binding (cell-free assay, competition with immobilised ligand; 1 µM): 100%

C=CC(=O)N1CCC(C(=O)NCC(=O)N2CCN(c3nc(-c4cnc(N)nc4C(F)F)nc(N4CCOCC4)n3)CC2)CC1
remaining binding (binding, competition with immobilised ligand; 1 µM): 100%

Cc1cnc(Nc2ccc(C(=O)N3CCC(N4CCCC4)CC3)cc2)nc1-c1cc2ccccc2s1
remaining binding (binding, competition with immobilised ligand; 1 µM): 68%

CN(CCCC(F)(F)F)c1nccc(-c2cnn3ncccc23)n1
remaining binding (binding; 1 µM): 100%

Cn1nc(C(=O)NCc2ccc(C(=O)O)cc2)cc1-c1ccc2[nH]ccc2c1
remaining binding (cell-free assay, competition with immobilised ligand; 0.1 µM): 89%

COc1cnc(Nc2cccc(S(N)(=O)=O)c2)nc1N1CCN(c2ccccc2)CC1
remaining binding (binding, competition with immobilised ligand; 1 µM): 86%

c1cncc(-c2cccc(Nc3nccc(NC4CCCCC4)n3)c2)c1
remaining binding (binding, competition with immobilised ligand; 10 µM): 81%

CCN1CCN(Cc2ccc(C(=O)Nc3ccc(C)c(Oc4ccc5c(c4)CC(=O)N5)c3)cc2C(F)(F)F)CC1
remaining binding (binding, competition with immobilised ligand; 1 µM): 94%

N[C@H]1CCN(c2nccc(-c3cnn4ncccc34)n2)C1
remaining binding (binding, competition with immobilised ligand; 1 µM): 93%

O=C(c1ccc(Nc2ncc(Cl)c(-c3ccc(Cl)s3)n2)cc1)N1CCC(N2CCCC2)CC1
remaining binding (binding, competition with immobilised ligand; 1 µM): 80%

CN(C)c1nccc(-c2cnc3ncccn23)n1
remaining binding (binding; 1 µM): 100%

O=C(NC[C@@H]1[C@H]2CN(C(=O)OCc3cc(C(F)(F)F)cc(C(F)(F)F)c3)C[C@@H]12)c1ccc2[nH]nnc2c1
remaining binding (cell-free assay, competition with immobilised ligand; 1 µM): 100%

C[C@@H]1CCN(c2nccc(-c3cnn4ncccc34)n2)C1
remaining binding (binding; 1 µM): 91%

O=C(NCCCN1CCOCC1)c1ccc(Nc2nccc(-c3cc4ccccc4s3)n2)cc1
remaining binding (binding, competition with immobilised ligand; 1 µM): 98%

O=C(N1CCS(=O)(=O)CC1)N1C[C@H](c2ccc(OC(F)(F)F)cc2)C[C@H](c2nc(C3CC3)no2)C1
remaining binding (cell-free assay, competition with immobilised ligand; 1 µM): 100%
